ChEMBL document CHEMBL3232877, “Synthesis and activity of tumor-homing peptide iRGD and histone deacetylase inhibitor valproic acid conjugate” (2014)
Positions of bridges follow the written chain, without caps; N, C: chain ends. Residues, ends and D or L forms follow the SMILES beside them. *: point of attachment. Pentanoyl(2-Pr) = CCCC(CCC)C(=O)*

Assays:
Assay type in all cases: functional
DU-145 [1] = test: Cytotoxicity against human DU145 cells assessed viable cells at 1.5 mM after 72 hrs by CCK-8 assay (reference value: 100.00 +/- 2.47 %)
How it was run: (§1)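 DU-145 cells exposed 72 h to drug or drug equivalent at 0.5 mM or 1.5 mM. Viable cells read by CCK-8, absorbance 450 nm (630 nm reference). Viability % = treated viable cells / mean of untreated group (set 100%); reported as mean ± SEM; one-way ANOVA with Tukey test.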

DU-145 [2] = test: Cell cycle arrest in human DU145 cells assessed as accumulation of cells at G1 phase at 1.5 mM after 24 hrs by flow cytometry (Rvb =64.7 %)
DU-145 [3] = test: Cytotoxicity against human DU145 cells assessed viable cells at 0.5 mM after 72 hrs by CCK-8 assay (reference value: 99.97 +/- 0.84 %); how it was run: as §1
DU-145 [4] = test: Cell cycle arrest in human DU145 cells assessed as accumulation of cells at G2 phase at 1.5 mM after 24 hrs by flow cytometry (reference value: 22.1 %)

Row | Structure (SMILES) | Activity (DU-145 [1]) | Activity (DU-145 [2]) | Activity (DU-145 [3]) | Activity (DU-145 [4])
1 | CCCC(CCC)C(=O)NCC(=O)N[C@@H](Cc1ccccc1)C(=O)N[C@@H](CC(C)C)C(=O)NCC(=O)N[C@H]1CSSC[C@@H](C(N)=O)NC(=O)[C@H](CC(=O)O)NC(=O)[C@@H]2CCCN2C(=O)CNC(=O)[C@H](CCCCN)NC(=O)[C@H](CC(=O)O)NC(=O)CNC(=O)[C@H](CCCNC(=N)N)NC1=O ({Pentanoyl(2-Pr)}-GFLGCRGDKGPDC-NH2; disulfide 5-13) | 38.96% | 76.3% | 69.3% | 15.7%
2 | CC(C)C[C@H](NC(=O)[C@H](Cc1ccccc1)NC(=O)CN)C(=O)NCC(=O)N[C@H]1CSSC[C@@H](C(N)=O)NC(=O)[C@H](CC(=O)O)NC(=O)[C@@H]2CCCN2C(=O)CNC(=O)[C@H](CCCCN)NC(=O)[C@H](CC(=O)O)NC(=O)CNC(=O)[C@H](CCCNC(=N)N)NC1=O (H-GFLGCRGDKGPDC-NH2; disulfide 5-13) | 58.67% | 73.7% | 70.52% | 17.7%
3 | CCCC(CCC)C(=O)O [VALPROIC ACID] | 79.87% | 62.5% | 99.56% | 25.8%
